Consider 51 molecules from ChEMBL document CHEMBL1135396, “Synthesis and inotropic activity of 1-(O-aminoalkyloximes) of perhydroindene derivatives as simplified digitalis-like compounds acting on the Na(+),K(+)-ATPase” (J Med Chem, 2002).

Assay [1] deals with Sodium/potassium-transporting ATPase. In words: 50% displacement of the specific [3H]ouabain binding from the dog kidney Na+/K+ ATPase. Type of assay: protein-complex assay, Canis lupus familiaris. In short, it runs like this:
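[3H]ouabain binding was measured on isolated, purified dog kidney Na+,K+-ATPase (α1 isoform), with compounds used within 1–4 h of dissolution.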

Assay [2] is filed under the species Cavia porcellus. Nature of the assay: Concentration of compound to obtain maximum inotropic activity on electrically driven guinea pig left atrium. The class given is functional, Cardiac atrium. In short, it runs like this: (§1)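 Electrically paced guinea pig left atria (platinum electrodes, 1 Hz, 1 ms pulses at twice threshold voltage) were equilibrated for 60 min. Cumulative compound concentrations were then added, each left in contact until maximal response or arrhythmias appeared. Force of contraction was recorded.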

For assay [3], the species on record is Cavia porcellus. Nature of the assay: Maximal increase in force of contraction in electrically driven guinea pig left atrium. The class given is functional, Cardiac atrium. An outline of the steps:
as §1

The species named for assay [4] is Cavia porcellus. In words: Concentration of compound producing 50% of the maximal increase in force of contraction in electrically driven guinea pig left atrium. To be noted: Cardiac atrium. Type of assay: functional. In short, it runs like this: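 Whole guinea pig left atria were paced through platinum electrodes with 1 Hz square-wave pulses (1 ms, twice threshold voltage) and equilibrated for 60 min. Compounds were then added cumulatively, each concentration held until maximal response or arrhythmia. The concentration giving half-maximal increase in contractile force was calculated from concentration–response curves.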

The target in assay [5] is Sodium/potassium-transporting ATPase. In words: 35% displacement of the specific [3H]-ouabain binding from the dog kidney Na+/K+ ATPase. The class given is protein-complex assay, Canis lupus familiaris.
Assay [6] has the same target. In words: 30% displacement of the specific [3H]ouabain binding from the dog kidney Na+/K+ ATPase. Type of assay: protein-complex assay, Canis lupus familiaris.
Assay [7] shares this target. In words: 20% displacement of the specific [3H]ouabain binding from the dog kidney Na+/K+ ATPase. The class given is protein-complex assay, Canis lupus familiaris.
The target is the same in assay [8]. Nature of the assay: 45% displacement of the specific [3H]ouabain binding from the dog kidney Na+/K+ ATPase. The class given is protein-complex assay, Canis lupus familiaris.

A word on the IC50: it is the midpoint of a concentration-inhibition curve. Consider `C[C@]12CC[C@H](c3cccc(CO)c3)C[C@@]1(O)CC[C@@H]2/C=N/OCCN`, for which the IC50 in assay [1] worked out at 2.5 µM.
Still for that read-out and setting: under `CN(C)CCO/N=C/[C@H]1CC[C@]2(O)C[C@@H](c3cccc(O)c3)CC[C@]12C` stands 10 µM; under `C[C@]12CC[C@H](c3ccccc3)C[C@@]1(O)CC[C@@H]2/C=N/OCCN`, 4 µM.
As for `C[C@]12CC[C@H](C3CCCCC3)C[C@@]1(O)CC[C@@H]2/C=N/N=C(N)N`, the IC50 in assay [1] was found to be 63 µM.
The same measure, in the same setting: the figure for `C[C@]12CC[C@H](C3CCCCC3)C[C@@]1(O)CC[C@@H]2/C=N/OCCN` is 1 µM; for `CN(C)CCCO/N=C/[C@H]1CC[C@]2(O)C[C@@H](C3CCCCC3)CC[C@]12C` it is 3.2 µM; for `CN(C)CCO/N=C/[C@H]1CC[C@]2(O)C/C(=C/c3ccccc3)CC[C@]12C` it is 50 µM.
Still for that read-out and setting: under `CC(/C=N/OCCN)=C\[C@H]1CC[C@]2(O)C[C@@H](C3CCCCC3)CC[C@]12C` stands 1.3 µM.
In the case of `C[C@]12CC[C@H](O)C[C@H]1CC[C@@H]1[C@@H]2CC[C@]2(C)[C@@H](C3=CC(=O)OC3)CC[C@]12O` [DIGITOXIGENIN], the “Concentration giving maximal inotropic effect” value in assay [2] is 3 µM. Also, in assay [3], the “Increase (Emax)” value was 200%.
Usually EC50 stands for the midpoint of the concentration-response curve. A higher EC50 goes with a need for much substance. As to `CN(C)CCO/N=C/C=C/[C@H]1CC[C@]2(O)C[C@@H](C3CCCCC3)CC[C@]12C`, in assay [2], the “Concentration giving maximal inotropic effect” value came out at 100 µM. For the same molecule, the response in assay [4] was half-maximal at 20 µM (EC50). Also, the half-inhibitory concentration (IC50) in assay [1] amounted to 1 µM. The “Increase (Emax)” value in assay [3] was found to be 50%.
`C[C@]12CC[C@H](c3ccccc3)C[C@@]1(O)CC[C@@H]2/C=N/N=C(N)N`: the IC50 in assay [5] is > 100 µM.
As to `CN(C)CCO/N=C/[C@H]1CC[C@]2(O)C[C@@H](c3cccnc3)CC[C@]12C`, the 50% inhibitory concentration (IC50) in assay [1] was determined as 13 µM.
Consider `CN(C)CCO/N=C/CC[C@H]1CC[C@]2(O)C[C@@H](C3CCCCC3)CC[C@]12C`, for which the IC50 in assay [1] came out at 5 µM.
Take `CN(C)CCO/N=C/[C@H]1CC[C@]2(O)C[C@@H](c3ccncc3)CC[C@]12C`: the IC50 in assay [1] is 2.5 µM.
In the case of `C[C@]12CC[C@H](O)C[C@H]1CC[C@@H]1[C@@H]2CC[C@]2(C)[C@@H](/C=C/C=N/OCCN)CC[C@]12O`, the “Concentration giving maximal inotropic effect” value in assay [2] was found to be 0.3 µM. Moreover, in assay [1], the IC50 was 0.016 µM. Besides, the “Increase (Emax)” value in assay [3] was determined as 155%.
Molecule `C[C@]12CC[C@H](C3CCCCC3)C[C@@]1(O)CC[C@@H]2CC/C=N/OCCN` showed an IC50 in assay [1] of 3.2 µM.
On the same count and under the same terms, under `CN(C)CCO/N=C/[C@H]1CC[C@]2(O)C[C@@H](c3ccc(O)cc3)CC[C@]12C` stands 2.5 µM.
On to `C[C@]12CC[C@H](c3ccccc3)C[C@@]1(O)CC[C@@H]2CNOCCN`, for which the concentration for half-maximal inhibition (IC50) in assay [1] stood at 20 µM. This IC50 is about 8-fold higher than that of the molecule before.
The molecule `Cc1ccc([C@H]2CC[C@]3(C)[C@@H](/C=N/OCCN)CC[C@]3(O)C2)cc1` came in with a half-inhibitory concentration (IC50) in assay [1] of 6.3 µM. This IC50 lies about 3.2-fold lower than the previous one.
Still for that read-out and setting: the figure for `CN(C)CCO/N=C/[C@H]1CC[C@]2(O)C[C@@H](c3ccc(CO)cc3)CC[C@]12C` is 8 µM; for `Cc1cccc([C@H]2CC[C@]3(C)[C@@H](/C=N/OCCN)CC[C@]3(O)C2)c1` it is 3.2 µM; for `CN(C)CCONC[C@H]1CC[C@]2(O)C[C@@H](c3ccccc3)CC[C@]12C` it is 10 µM.
Same read-out and setting: under `CN(C)CCO/N=C/[C@H]1CC[C@]2(O)C[C@@H](Cc3ccccc3)CC[C@]12C` stands 3.2 µM.
With `CN(C)CCCCO/N=C/[C@H]1CC[C@]2(O)C[C@@H](C3CCCCC3)CC[C@]12C`, in assay [1], the IC50 was found to be 10 µM.
The same measure, in the same setting: the figure for `CN(C)CCO/N=C/[C@H]1CC[C@]2(O)C/C(=C\c3ccccc3)CC[C@]12C` is 8 µM.
On to `C[C@H]1O[C@@H](O[C@H]2[C@@H](O)C[C@H](O[C@H]3[C@@H](O)C[C@H](O[C@H]4CC[C@@]5(C)[C@H](CC[C@@H]6[C@@H]5C[C@@H](O)[C@]5(C)[C@@H](C7=CC(=O)OC7)CC[C@]65O)C4)O[C@@H]3C)O[C@@H]2C)C[C@H](O)[C@@H]1O` [DIGOXIN], for which, in assay [2], the “Concentration giving maximal inotropic effect” value worked out at 1 µM. In assay [3], the “Increase (Emax)” value is given as 184%.
With `CN(C)CCO/N=C/[C@H]1CC[C@]2(O)C[C@@H](C3CCCCC3)CC[C@]12C`, the “Concentration giving maximal inotropic effect” value in assay [2] is 100 µM. Also, the EC50 in assay [4] is 12 µM. Further, the IC50 in assay [1] was 1.6 µM. Moreover, in assay [3], the “Increase (Emax)” value was found to be 70%.
Turning to `CN(C)CCO/N=C/[C@H]1CC[C@]2(O)C[C@H](c3ccccc3)CC[C@]12C`, in assay [6], the IC50 was > 100 µM.
In assay [1], `Cc1cccc([C@H]2CC[C@]3(C)[C@@H](/C=N/OCCN(C)C)CC[C@]3(O)C2)c1` registered an IC50 of 5 µM. In other words, the single-digit micromolar range.
In the case of `CN(C)CCO/N=C/C=C/[C@H]1CC[C@]2(O)[C@@H]3CC[C@@H]4C[C@@H](O)CC[C@]4(C)[C@H]3CC[C@]12C`, the “Concentration giving maximal inotropic effect” value in assay [2] is 0.3 µM. In assay [1], this molecule gave a half-inhibitory concentration (IC50) of 0.025 µM. Moreover, the “Increase (Emax)” value in assay [3] stood at 191%.
Consider `CN(C)CCO/N=C\C[C@H]1CC[C@]2(O)C[C@@H](C3CCCCC3)CC[C@]12C`, for which the 50% inhibitory concentration (IC50) in assay [1] stood at 1.6 µM. In other words, the single-digit micromolar range.
On to `C[C@]12CCCC[C@@]1(O)CC[C@@H]2/C=N/OCCCN`, for which the IC50 in assay [7] is > 100 µM.
`CN(C)CCO/N=C/[C@H]1CC[C@]2(O)C[C@@H](c3ccccc3)CC[C@]12C` displayed an IC50 in assay [1] of 3.2 µM.
With `C[C@]12CC[C@H](c3ccc(CO)cc3)C[C@@]1(O)CC[C@@H]2/C=N/OCCN`, in assay [1], the IC50 turned out to be 2.5 µM.
In assay [1], `CN(C)CCO/N=C/[C@H]1CC[C@]2(O)[C@@H]3CC[C@@H]4C[C@@H](O)CC[C@]4(C)[C@H]3CC[C@]12C` had a half-inhibitory concentration (IC50) of 0.04 µM. The “Increase (Emax)” value in assay [3] is on record as 39%.
Regarding `CC(/C=N/N=C(N)N)=C\[C@H]1CC[C@]2(O)C[C@@H](C3CCCCC3)CC[C@]12C`, the IC50 in assay [5] was > 100 µM.
`CN(C)CCO/N=C/[C@H]1CC[C@]2(O)CC([C@H]3CC[C@H](O)CC3)CC[C@]12C` (some centres not stated) had an IC50 in assay [1] of 1 µM. This counts as single-digit micromolar.
On the same count and under the same terms, the figure for `CN(C)CCO/N=C/[C@H]1CC[C@]2(O)C[C@@H](c3ccc(OCCN(C)C)cc3)CC[C@]12C` is 1 µM; for `C[C@]12CC[C@H](C3CCCCC3)C[C@@]1(O)CC[C@@H]2/C=N/OCCCN` it is 0.8 µM.
Still for that read-out and setting: the figure for `C[C@]12CC[C@H](C3CCCCC3)C[C@@]1(O)CC[C@@H]2/C=C/C=N/N=C(N)N` is 16 µM; for `CN(C)CCO/N=C/[C@H]1CC[C@]2(O)C[C@H](CC3CCCCC3)CC[C@]12C` it is 100 µM; for `C[C@]12CC[C@H](C3CCCCC3)C[C@@]1(O)CC[C@@H]2C/C=N\OCCN` it is 1.6 µM.
On the same count and under the same terms, the figure for `CN(C)CCO/N=C/[C@H]1CC[C@]2(O)CC([C@H]3CC[C@@H](O)CC3)CC[C@]12C` (some centres not stated) is 1.6 µM.
The molecule `C[C@]12CC[C@H](C3CCCCC3)C[C@@]1(O)CC[C@@H]2/C=N/OCCCCN` displayed an IC50 in assay [1] of 13 µM.
For the molecule `C[C@]12CC[C@H](C3CCCCC3)C[C@@]1(O)CC[C@@H]2/C=C/C=N/OCCN`, the “Concentration giving maximal inotropic effect” value in assay [2] turned out to be 100 µM. This molecule also had a 50% effective concentration (EC50) in assay [4] of 15 µM. In assay [1], this molecule returned an IC50 of 1 µM. Moreover, the “Increase (Emax)” value in assay [3] is reported as 90%.
`CN(C)CCO/N=C/[C@H]1CC[C@]2(O)C[C@@H](c3cccc(CO)c3)CC[C@]12C` displayed an IC50 in assay [1] of 5 µM.
On to `CC(/C=N/OCCN(C)C)=C\[C@H]1CC[C@]2(O)C[C@@H](C3CCCCC3)CC[C@]12C`, for which the IC50 in assay [1] turned out to be 2 µM.
As to `C[C@]12CC[C@H](C3CCCCC3)C[C@@]1(O)CC[C@@H]2C1=CC(=O)OC1`, the IC50 in assay [6] was > 10 µM.
For the molecule `Cc1ccc([C@H]2CC[C@]3(C)[C@@H](/C=N/OCCN(C)C)CC[C@]3(O)C2)cc1`, in assay [1], the IC50 worked out at 10 µM.
`CN(C)CCO/N=C/[C@H]1CC[C@]2(O)C[C@@H](CC3CCCCC3)CC[C@]12C` displayed an IC50 in assay [1] of 4 µM.
As to `CN(C)CCO/N=C/[C@H]1CC[C@]2(O)C[C@H](Cc3ccccc3)CC[C@]12C`, the IC50 in assay [8] was > 100 µM.
